Laboratory results as given in ChEMBL document CHEMBL4020823, “Highly Selective, Potent, and Oral mTOR Inhibitor for Treatment of Cancer as Autophagy Inducer” (J Med Chem, 2018).
pIC50: −log10 of the molar value. Calls of active or inactive are those of the source. No cut-off for these calls is given here.

Tests used:
[1] = Protein binding in human plasma at 4 uM after 4 hrs by equilibrium dialysis method; type: ADME, cell-free; conditions: read-out: PPB (converted)
Method in brief: (§1)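 Plasma protein binding measured in rabbit and human plasma with compound at 4 μM over a 4 h period; result given as percent bound.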

T47D [2] = experiment: Cell cycle arrest in human T47D cells assessed as decrease in S-phase at 0.25 to 0.5 uM after 24 hrs by propidium iodide-staining based flow cytometric analysis; type: functional
Method in brief: (§2)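 Cells were seeded at 5 × 10^5 cells/mL. At 24 h after plating they were treated with increasing concentrations for 24 h, washed in PBS, and fixed in ice-cold 70% ethanol for at least 24 h. They were stained with propidium iodide plus RNase A for 30 min at 37 °C and analysed by flow cytometry for phase distribution.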

[3] = Half life in Sprague-Dawley rat at 20 mg/kg, po administered as single dose by HPLC analysis; type: ADME, organism-based; conditions: in vivo
Method in brief: (§3)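 Rats fasted overnight, then given one 20 mg/kg dose either iv or po. Blood was collected and centrifuged at once to obtain plasma. Plasma drug levels were measured by HPLC, and PK parameters were derived from the concentration-time data.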

[4] = Clearance in Sprague-Dawley rat at 20 mg/kg, iv administered as single dose by HPLC analysis; type: ADME, organism-based; conditions: in vivo; method in brief: as §3
MDA-MB-231 = experiment: Cell cycle arrest in human MDA-MB-231 cells assessed as accumulation at G0/G1 phase at 0.25 to 0.5 uM after 24 hrs by propidium iodide-staining based flow cytometric analysis; type: functional; method in brief: as §2
Homo sapiens [5] = species on record: Homo sapiens; experiment: Inhibition of mTORC1 in human SiHa cells assessed as reduction in S6 phosphorylation at Ser 240/244 residues at 0.25 to 0.5 uM by Western blot analysis; type: cell-based
Method in brief: (§4)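 Cells treated with the indicated concentrations, then whole-cell lysates immunoblotted. mTORC1 activity read as S6 and 4E-BP1 phosphorylation; mTORC2 activity read as AKT Ser473 phosphorylation. Blocking in 5% skim milk, primary antibodies at 4 °C overnight, peroxidase-conjugated secondary, ECL detection.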

[6] = Half life in Sprague-Dawley rat at 20 mg/kg, iv administered as single dose by HPLC analysis; type: ADME, organism-based; conditions: in vivo; method in brief: as §3
T47D [7] = experiment: Induction of autophagy in human T47D cells assessed as increase in LC3-2 puncta level at 0.25 to 0.5 uM after 48 hrs by immunofluorescence staining based microscopic analysis; type: functional, cell-based
Method in brief: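 Cells seeded on glass coverslips in complete 1640 or DMEM and incubated with inhibitors at different concentrations for 48 h. Fixed in 4% paraformaldehyde, permeabilized with 0.15% Triton X-100, blocked in 4% BSA/PBS for 1 h at room temperature. Anti-LC3B (1:200) overnight, then FITC-conjugated secondary, DAPI nuclear stain. LC3B-II puncta viewed by fluorescence microscopy.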

[8] = target: PI3K p110 beta/p85 beta (Mus musculus) (UniProt Q8BTI9+O08908); experiment: Inhibition of full length recombinant mouse PI3K p110beta/p85beta at 1 uM relative to control; type: protein-complex assay
Method in brief: (§5)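 Eurofins KinaseProfiler panel with compound at a single 1 μM concentration. ATP at the Km of each kinase. Result is % inhibition, mean of two independent experiments.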

[9] = Protein binding in rabbit plasma at 4 uM after 4 hrs by equilibrium dialysis method; type: ADME, cell-free, Oryctolagus cuniculus; conditions: read-out: PPB (converted); method in brief: as §1
[10] = target: Phosphatidylinositol 4-phosphate 3-kinase C2 domain-containing subunit alpha (Homo sapiens) (UniProt O00443); experiment: Inhibition of human PI3KC2alpha at 1 uM relative to control; method in brief: as §5
HeLa = experiment: Inhibition of mTORC1 in human HeLa cells assessed as reduction in S6 phosphorylation at Ser 240/244 residues at 0.5 to 1 uM by Western blot analysis; type: cell-based; method in brief: as §4
SiHa = experiment: Cell cycle arrest in human SiHa cells assessed as decrease in S-phase at 0.25 to 0.5 uM after 24 hrs by propidium iodide-staining based flow cytometric analysis; type: functional; method in brief: as §2
T47D [11] = experiment: Antitumor activity against human T47D cells xenografted in BALB/c nude mouse assessed as decrease in tumor growth administered via oral gavage after 3 weeks; type: functional, cell-based
Mus musculus [12] = experiment: Up regulation of LC3B levels in human T47D cells xenografted in BALB/c nude mouse administered via oral gavage after 3 weeks by hematoxylin and eosine staining based light microscopic assay; type: functional, cell-based
Method in brief: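 Tumors taken from daily-dosed T-47D xenograft mice, formalin-fixed and paraffin-embedded, cut into 5 μm sections. Sections deparaffinized, rehydrated, and incubated overnight at 4 °C with anti-LC3B at 1:100. Then biotin-labeled secondary for 1 h at room temperature, ABC-peroxidase with DAB, hematoxylin counterstain. Read by light microscopy.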

Mus musculus [13] = experiment: Down regulation of 4E-BP1 phosphorylation at Ser65 residues in human T47D cells xenografted in BALB/c nude mouse administered via oral gavage after 3 weeks by hematoxylin and eosine staining based light microscopic assay; type: functional, cell-based
Method in brief: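 Tumours from the oral 3-week T-47D xenograft study were formalin-fixed, paraffin-embedded and cut into 5 μm sections. Sections were deparaffinized, rehydrated and incubated overnight at 4 °C with phospho-specific primary antibody at 1:100. Biotin secondary was applied for 1 h at room temperature, then ABC-peroxidase/DAB with hematoxylin counterstain. Sections were viewed by light microscopy.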

NCI-H460 = experiment: Growth inhibition of human H460 cells after 72 hrs by CCK8 assay; type: functional, cell-based; conditions: NCI-H460, 72 h
Method in brief: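 Cells were seeded at 2000–3000 per well and grown 24 h in serum-containing medium. They were then exposed to serially diluted compound for 72 h at 37 °C, 5% CO2. CCK8 reagent was added for 1–4 h and absorbance read at 450 nm. Inhibition = (AC − AS)/(AC − Ab) × 100%. IC50 is the average of at least three independent determinations.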

Homo sapiens [14] = species on record: Homo sapiens; experiment: Inhibition of mTORC1 in human T47D cells assessed as reduction in 4E-BP1 phosphorylation at Thr37/46 residues at 0.25 to 0.5 uM by Western blot analysis; type: cell-based; method in brief: as §4
MCF7 = experiment: Cell cycle arrest in human MCF7 cells assessed as decrease in S-phase at 0.25 to 0.5 uM after 24 hrs by propidium iodide-staining based flow cytometric analysis; type: functional; method in brief: as §2
[15] = target: Serine-protein kinase ATM (Homo sapiens, UniProt Q13315); experiment: Inhibition of full length recombinant human ATM
[16] = target: DNA-dependent protein kinase catalytic subunit (Homo sapiens, UniProt P78527); experiment: Inhibition of full length recombinant human DNA-PK
T47D [17] = experiment: Antitumor activity against human T47D cells xenografted in BALB/c nude mouse assessed as tumor weight at 60 mg/kg, po administered via gavage after 3 weeks (reference value: 1.23 g); type: functional
Homo sapiens [18] = species on record: Homo sapiens; experiment: Inhibition of mTORC1 in human SiHa cells assessed as reduction in 4E-BP1 phosphorylation at Ser65 residues at 0.25 to 0.5 uM by Western blot analysis; type: cell-based; method in brief: as §4
[19] = Oral bioavailability in Sprague-Dawley rat at 20 mg/kg administered as single dose by HPLC analysis; type: ADME, organism-based; conditions: in vivo
Method in brief: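 Rats fasted overnight, then given a single 20 mg/kg dose either iv or po. Blood collected and centrifuged immediately to obtain plasma. Plasma drug levels measured by HPLC, and pharmacokinetic parameters derived from both routes.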

[20] = target: PI3K p110 alpha/p85 alpha (Mus musculus) (UniProt P26450+P42337); experiment: Inhibition of full length recombinant mouse PI3K p110alpha/p85alpha at 1 uM relative to control; type: protein-complex assay; method in brief: as §5

Sequence of Phosphatidylinositol 4-phosphate 3-kinase C2 domain-containing subunit alpha (Homo sapiens) (O00443 whole entry, the tested form may be a part): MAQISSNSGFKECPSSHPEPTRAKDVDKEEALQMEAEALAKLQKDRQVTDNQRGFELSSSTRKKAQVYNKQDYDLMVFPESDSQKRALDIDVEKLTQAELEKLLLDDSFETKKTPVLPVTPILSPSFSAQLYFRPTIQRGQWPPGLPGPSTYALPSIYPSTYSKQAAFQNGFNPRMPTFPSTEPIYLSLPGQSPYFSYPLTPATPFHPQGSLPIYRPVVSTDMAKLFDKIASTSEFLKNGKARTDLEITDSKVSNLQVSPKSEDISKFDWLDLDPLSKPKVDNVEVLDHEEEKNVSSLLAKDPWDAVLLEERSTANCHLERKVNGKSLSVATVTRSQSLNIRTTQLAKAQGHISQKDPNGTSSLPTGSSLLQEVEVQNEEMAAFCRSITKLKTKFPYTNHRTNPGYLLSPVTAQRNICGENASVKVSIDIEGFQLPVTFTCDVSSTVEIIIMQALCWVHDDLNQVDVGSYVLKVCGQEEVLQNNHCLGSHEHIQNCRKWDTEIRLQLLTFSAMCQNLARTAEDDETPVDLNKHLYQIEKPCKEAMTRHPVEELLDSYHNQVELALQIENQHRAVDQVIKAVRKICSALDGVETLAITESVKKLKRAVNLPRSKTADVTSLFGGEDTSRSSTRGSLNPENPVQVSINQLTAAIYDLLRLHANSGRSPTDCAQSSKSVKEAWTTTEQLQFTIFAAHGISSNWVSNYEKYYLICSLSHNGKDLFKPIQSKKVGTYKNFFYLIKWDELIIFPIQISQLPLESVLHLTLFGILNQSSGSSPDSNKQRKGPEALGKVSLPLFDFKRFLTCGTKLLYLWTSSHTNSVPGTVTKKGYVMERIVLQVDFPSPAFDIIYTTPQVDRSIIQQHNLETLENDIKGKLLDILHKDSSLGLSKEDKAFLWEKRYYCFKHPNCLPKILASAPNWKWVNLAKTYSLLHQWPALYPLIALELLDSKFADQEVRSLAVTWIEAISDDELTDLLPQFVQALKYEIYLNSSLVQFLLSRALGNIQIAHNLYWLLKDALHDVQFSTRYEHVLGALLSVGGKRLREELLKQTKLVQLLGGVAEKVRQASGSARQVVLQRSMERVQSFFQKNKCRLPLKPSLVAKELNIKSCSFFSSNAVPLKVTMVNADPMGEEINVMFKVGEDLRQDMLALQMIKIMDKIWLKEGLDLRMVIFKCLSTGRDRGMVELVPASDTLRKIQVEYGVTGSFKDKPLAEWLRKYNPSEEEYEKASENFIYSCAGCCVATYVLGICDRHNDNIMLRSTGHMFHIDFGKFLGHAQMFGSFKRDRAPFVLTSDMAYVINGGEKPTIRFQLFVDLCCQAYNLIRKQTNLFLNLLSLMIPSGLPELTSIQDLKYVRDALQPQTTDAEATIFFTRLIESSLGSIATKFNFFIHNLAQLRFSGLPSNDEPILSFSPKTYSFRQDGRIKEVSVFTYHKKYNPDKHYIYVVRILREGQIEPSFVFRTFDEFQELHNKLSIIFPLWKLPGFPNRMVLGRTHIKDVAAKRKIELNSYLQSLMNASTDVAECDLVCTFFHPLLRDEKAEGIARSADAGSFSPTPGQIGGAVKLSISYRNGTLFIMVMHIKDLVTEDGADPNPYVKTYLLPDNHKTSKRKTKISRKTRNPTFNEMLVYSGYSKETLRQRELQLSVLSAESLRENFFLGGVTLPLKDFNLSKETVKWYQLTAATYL
Sequence of Serine-protein kinase ATM (Q13315 whole entry): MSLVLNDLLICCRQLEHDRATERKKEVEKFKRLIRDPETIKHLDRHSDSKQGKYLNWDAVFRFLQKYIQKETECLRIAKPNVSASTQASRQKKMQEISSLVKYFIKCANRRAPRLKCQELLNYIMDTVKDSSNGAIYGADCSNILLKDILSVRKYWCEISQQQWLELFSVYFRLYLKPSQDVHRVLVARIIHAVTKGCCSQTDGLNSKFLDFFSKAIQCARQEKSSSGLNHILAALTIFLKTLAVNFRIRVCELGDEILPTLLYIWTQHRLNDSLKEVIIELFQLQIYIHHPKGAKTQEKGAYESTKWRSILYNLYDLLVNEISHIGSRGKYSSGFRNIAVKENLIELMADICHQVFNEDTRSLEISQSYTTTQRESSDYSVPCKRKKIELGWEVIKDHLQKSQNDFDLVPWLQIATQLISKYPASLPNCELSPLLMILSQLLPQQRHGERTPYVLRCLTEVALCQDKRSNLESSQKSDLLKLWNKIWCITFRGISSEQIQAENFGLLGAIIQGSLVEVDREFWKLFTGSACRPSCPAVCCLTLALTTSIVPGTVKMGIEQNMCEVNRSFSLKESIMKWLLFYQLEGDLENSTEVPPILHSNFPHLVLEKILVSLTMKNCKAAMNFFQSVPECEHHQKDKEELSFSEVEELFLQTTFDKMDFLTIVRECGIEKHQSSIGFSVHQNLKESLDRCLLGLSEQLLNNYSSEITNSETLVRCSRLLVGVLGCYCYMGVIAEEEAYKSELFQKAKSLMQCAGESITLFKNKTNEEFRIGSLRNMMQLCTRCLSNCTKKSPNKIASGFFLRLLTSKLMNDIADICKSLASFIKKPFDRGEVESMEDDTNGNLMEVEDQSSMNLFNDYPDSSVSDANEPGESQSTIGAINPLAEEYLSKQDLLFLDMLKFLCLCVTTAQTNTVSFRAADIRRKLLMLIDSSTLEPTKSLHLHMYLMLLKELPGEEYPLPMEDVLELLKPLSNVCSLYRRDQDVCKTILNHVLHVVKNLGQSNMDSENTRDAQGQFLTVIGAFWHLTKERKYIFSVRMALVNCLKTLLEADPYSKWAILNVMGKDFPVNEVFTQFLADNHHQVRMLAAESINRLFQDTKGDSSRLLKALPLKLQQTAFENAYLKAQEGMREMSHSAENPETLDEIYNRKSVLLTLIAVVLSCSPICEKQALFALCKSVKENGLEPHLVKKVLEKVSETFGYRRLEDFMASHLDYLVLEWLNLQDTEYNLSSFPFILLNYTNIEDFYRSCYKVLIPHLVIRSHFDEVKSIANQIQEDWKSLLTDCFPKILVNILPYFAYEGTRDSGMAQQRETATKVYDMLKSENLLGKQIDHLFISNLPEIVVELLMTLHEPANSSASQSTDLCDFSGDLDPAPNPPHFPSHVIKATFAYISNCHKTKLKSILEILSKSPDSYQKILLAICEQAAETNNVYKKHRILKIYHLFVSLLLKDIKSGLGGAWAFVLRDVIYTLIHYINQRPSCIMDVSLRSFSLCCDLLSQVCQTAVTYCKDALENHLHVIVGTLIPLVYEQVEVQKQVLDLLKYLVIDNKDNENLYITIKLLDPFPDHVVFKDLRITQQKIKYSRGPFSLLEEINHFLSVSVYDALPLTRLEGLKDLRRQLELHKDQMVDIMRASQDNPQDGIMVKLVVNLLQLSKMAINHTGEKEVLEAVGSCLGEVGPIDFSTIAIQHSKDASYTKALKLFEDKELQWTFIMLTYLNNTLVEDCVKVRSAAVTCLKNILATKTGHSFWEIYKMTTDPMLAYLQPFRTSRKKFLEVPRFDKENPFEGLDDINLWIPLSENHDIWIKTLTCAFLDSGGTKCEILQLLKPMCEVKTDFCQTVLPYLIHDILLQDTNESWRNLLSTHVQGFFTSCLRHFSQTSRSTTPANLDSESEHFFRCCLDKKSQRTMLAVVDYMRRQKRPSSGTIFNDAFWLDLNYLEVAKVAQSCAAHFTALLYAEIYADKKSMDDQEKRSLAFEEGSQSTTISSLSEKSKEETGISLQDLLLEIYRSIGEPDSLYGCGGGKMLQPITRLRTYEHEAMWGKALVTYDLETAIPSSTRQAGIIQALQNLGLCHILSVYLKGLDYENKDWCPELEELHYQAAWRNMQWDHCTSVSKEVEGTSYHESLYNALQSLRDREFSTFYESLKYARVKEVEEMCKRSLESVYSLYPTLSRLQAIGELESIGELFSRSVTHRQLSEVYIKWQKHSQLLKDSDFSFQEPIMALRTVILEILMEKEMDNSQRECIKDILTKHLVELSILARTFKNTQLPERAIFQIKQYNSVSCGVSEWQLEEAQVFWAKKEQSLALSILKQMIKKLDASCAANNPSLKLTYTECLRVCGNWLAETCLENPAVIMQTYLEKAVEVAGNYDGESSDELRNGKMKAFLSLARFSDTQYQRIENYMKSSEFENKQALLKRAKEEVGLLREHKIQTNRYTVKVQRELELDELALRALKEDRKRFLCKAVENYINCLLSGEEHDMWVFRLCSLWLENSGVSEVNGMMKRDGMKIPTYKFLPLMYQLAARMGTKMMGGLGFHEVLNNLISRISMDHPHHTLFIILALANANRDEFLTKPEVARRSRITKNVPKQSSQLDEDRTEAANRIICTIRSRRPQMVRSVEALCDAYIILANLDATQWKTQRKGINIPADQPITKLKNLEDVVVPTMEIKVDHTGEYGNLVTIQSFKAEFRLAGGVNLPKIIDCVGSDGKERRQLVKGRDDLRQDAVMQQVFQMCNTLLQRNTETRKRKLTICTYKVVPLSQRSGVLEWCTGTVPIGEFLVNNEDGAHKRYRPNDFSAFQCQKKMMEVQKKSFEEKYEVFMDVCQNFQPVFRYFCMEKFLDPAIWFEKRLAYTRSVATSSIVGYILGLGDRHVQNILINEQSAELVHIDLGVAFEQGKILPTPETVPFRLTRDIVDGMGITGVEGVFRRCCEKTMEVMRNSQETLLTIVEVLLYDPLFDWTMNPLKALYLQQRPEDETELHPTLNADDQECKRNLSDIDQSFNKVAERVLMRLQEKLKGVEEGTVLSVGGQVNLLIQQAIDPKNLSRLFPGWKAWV

fraction unbound at 4 h, 4 µM [1]: 0.36
half-life [3]: 9.98 h
clearance [4]: 25.5 mL/min/kg
half-life [6]: 7.57 h
inhibition [8]: 8%
fraction unbound at 4 h, 4 µM [9]: 0.399
inhibition [10]: 4%
pIC50 (NCI-H460): 5.75
pIC50 [15]: 7.21
pIC50 [16]: 7.59
bioavailability [19]: 43.5%
inhibition [20]: 17%
SMILES: N#CCN1CCC(n2c(=O)cnc3cnc4ccc(-c5ccc(N)nc5)cc4c32)CC1
Activity (T47D [2]): Active
Activity (MDA-MB-231): Active
inhibition (Homo sapiens [5]): Active
Activity (T47D [7]): Active
inhibition (HeLa): Active
Activity (SiHa): Active
TGI (T47D [11]): Dose-dependent effect
Activity (Mus musculus [12]): Dose-dependent effect
Activity (Mus musculus [13]): Dose-dependent effect
inhibition (Homo sapiens [14]): Active
Activity (MCF7): Active
Activity (T47D [17]): 0.194 g
inhibition (Homo sapiens [18]): Active
